Most compounds without a hit are left out; they make up all but 3.4% or so of the library.
MC4R barr agon – human MC4R agonism via beta-arrestin | P32245 | activation, % at 8.9 µM | U2OS MC4R beta-arrestin complementation, luminescence; percent of melanotan II response, DMSO zero | 360,000 tested, 0.98% active;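 active means activation above a per-plate cutoff, the mean activation of sample wells on that plate plus 3 SD, cut at about 8% in these data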
Target sequence (P32245 whole entry, looked up): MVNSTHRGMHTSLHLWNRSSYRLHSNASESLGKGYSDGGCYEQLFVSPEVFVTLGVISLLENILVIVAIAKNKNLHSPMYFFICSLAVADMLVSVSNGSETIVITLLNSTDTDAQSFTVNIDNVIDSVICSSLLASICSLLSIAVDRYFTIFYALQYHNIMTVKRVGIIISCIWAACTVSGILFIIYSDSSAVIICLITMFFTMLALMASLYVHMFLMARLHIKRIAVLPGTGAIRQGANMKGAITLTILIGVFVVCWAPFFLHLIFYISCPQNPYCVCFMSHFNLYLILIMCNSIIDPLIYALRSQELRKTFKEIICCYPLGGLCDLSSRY
ANO1 block – inhibitors of mouse TMEM16A calcium-activated chloride channel; AID 588511; Q8BHY3; HEK293 TMEM16A/YFP iodide influx fluorescence, ionomycin; 310,000 tested, 1.2% active; normalized B-score (activity score, 25-100; higher = stronger inhibition) at 10 µM;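 active means ratio plate-corrected score three or more library SD toward inhibition, starting fluorescence score within five deviations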;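 further: score derived from kinetic fluorescence span divided by baseline fluorescence per well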
beta cell repl – induces beta-cell replication in MIN6 cells. MIN6 cells proliferation, ATPlite luminescence, 48 h; cells starved in 0.2% serum; 100% = growth in 10% serum. proliferation, % at 10 µM. 330,000 tested, 0.29% active;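 active means compounds whose signal lies at least 3.5 SD above the mean of all wells on their plate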
HTR2A ag – mouse HTR2A agonism via beta-arrestin recruitment | P35363 | CHO-K1 mHTR2A beta-arrestin complementation, luminescence; percent of 30 µM serotonin response | activation, % at 7.6 µM | 360,000 tested, 0.66% active | AID 624169;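 active means activation above a run cutoff, the mean activation of all tested compounds plus 3 SD, cut at about 14% in these data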
TMEM16A act – mouse TMEM16A channel activation, primary screen; Q8BHY3; HEK293 TMEM16A/YFP-H148Q/I152L, iodide quench fluorescence; active compounds read low; B-score at 10 µM; 340,000 tested, 0.3% active; AID 623877;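 active means fluorescence-ratio B-score plate-corrected deviation score at least 3 library SD below zero, with starting fluorescence score within 5 deviations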;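 further: channel opened by trigger with iodide after compound preincubation; score built on the fluorescence ratio of max minus min over baseline; more negative score means more quench and so TMEM16A activation or potentiation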
MC4R antagonist – human MC4R antagonism in cAMP assay; AID 540295; MC4R-expressing cells, MTII-stimulated cAMP, LANCE TR-FRET; inhibition, % at 6.5 µM; P32245; 360,000 tested, 0.48% active;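 active means inhibition above its plate's cutoff, the mean of tested wells on that plate plus 3 SD, cut at about 29% in these data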
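Material: U2OS-MC4R stable cell line | Reagent: Melanotan II challenge after compound preincubation | Doses: One concentration, 6.5 µM nominal | Incubation: 30-min compound preincubation, 1-h Melanotan II challenge, 1-h detection, room temperature | Signal: TR-FRET cAMP assay | Replicates: One well per compound, no replicates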
MOR ag counter – OPRM1 agonism in mouse HTR2A counterscreen; shares compounds with HTR2A ag; U2OS OPRM1 beta-arrestin PathHunter, luminescence; DMSO 0%, DAMGO 9.3 µM 100%; activation, % at 9.3 µM; 2,300 tested, 5.3% active;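 active means mean activation above the mean of DMSO-only wells plus 3 SD, cut at about 0.5% in these data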
HTR2A ag conf – confirmation of mouse HTR2A serotonin receptor agonists. shares compounds with HTR2A ag. CHO-K1 PathHunter beta-arrestin recruitment, luminescence; DMSO 0%, 30 µM serotonin 100%. activation, % at 7.6 µM. 2,300 tested, 19% active;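 active means mean activation across triplicates above the hit threshold derived in the original primary screen, cut at about 15% in these data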
Numbers stand for hits; – = inactive; · = no result given; ! = not confirmed by another sample.

SMILES | MC4R barr agon | ANO1 block | beta cell repl | HTR2A ag | TMEM16A act | MC4R antagonist | MOR ag counter | HTR2A ag conf
O=C(NCC1CCCCC1)c1cc(S(=O)(=O)N2CCOCC2)ccc1F | – | · | – | 15.2 | – | – | – | –
COc1cccc(NC(=O)C2CC2(c2cccc(OC)c2)c2cccc(OC)c2)c1 (centres undefined) | – | – | – | – | – | – | · | ·
O=C(NC1CCc2ccccc21)c1cc(COc2cncc(Cl)c2)on1 (centres undefined) | – | – | – | – | – | – | · | ·
Cc1cc(-c2ccc([N+](=O)[O-])cc2)nc2ccccc12 | – | – | – | – | – | – | · | ·
O=C(Nc1cccc(Br)c1)c1ccc2c(c1)SC1=NS(=O)(=O)CCN12 | – | · | – | – | – | – | · | ·
CN(Cc1nc(-c2ccccc2)no1)C(=O)c1ccco1 | – | – | – | 15.5 | – | – | – | –
Cc1onc(-c2c(Cl)cccc2Cl)c1C(=O)N1CCOCC1 | – | – | – | 17 | – | – | – | –
Cc1cc(NC(=O)COC(=O)C2CCN(S(=O)(=O)c3cccc(Cl)c3Cl)CC2)no1 | – | 100 | – | 23.7 | – | – | – | –
Cc1ccccc1OCC(O)Cn1c(SC(C)C)nc2c1c(=O)[nH]c(=O)n2C (centres undefined) | – | – | – | – | – | – | · | ·
Cc1ccc2c(c1)c1c(n2CC(O)Cn2c(C)nc3ccccc32)C(=O)CCC1 (centres undefined) | – | – | – | – | – | – | · | ·
Cc1ccc(S(=O)(=O)N2CCC(C(=O)OCC(=O)N(Cc3ccccc3)C(C)C)CC2)cc1C | – | · | · | – | · | – | · | ·
CCCc1[nH]nc2c1C(c1ccsc1)C(C#N)=C(N)O2 (centres undefined) | – | – | – | 21 | – | – | – | –
COC(=O)c1[nH]c2ccccc2c1NC(=O)CCN1CCSCC1 | – | – | – | 16.0 | – | – | – | –
C=CCN1CCc2cc(O)c(O)cc2C(c2ccccc2)C1 (centres undefined) | – | – | – | 29.5 | – | – | – | 85.5
C=C(C)CSc1nc2ncccc2[nH]1 | – | – | – | 22.2 | – | – | – | –
CCOc1ccccc1N1CCN(Cc2ccc(Br)s2)CC1 | – | – | – | 48 | – | – | – | 26
CC(=O)Nc1nc(C)cs1 | – | – | – | 15.6 | – | – | – | –
CN(CCOc1ccccc1)Cc1ccccc1 | · | · | · | 20 | · | · | – | 37
CCc1nc2ccc(C(=O)Nc3ccc(OC)c(OC)c3)cn2c1N(C)CCC(C)C | – | · | · | – | · | – | · | ·
Cc1ccccc1C(=O)NC(=S)NCC(=O)c1ccccc1 | – | – | – | – | – | – | · | ·
O=C(CNS(=O)(=O)c1ccc(Br)cc1)N1CCN(Cc2ccccc2)CC1 | – | – | – | 15.1 | – | – | – | 16.9
CC1CN(C(=O)c2ccccc2NS(=O)(=O)c2ccc(Cl)cc2)CC(C)O1 (centres undefined) | – | · | – | – | – | – | · | ·
O=C(O)c1cccc(S(=O)(=O)Nc2ccc(-c3ccccc3)cc2)c1 | – | · | – | – | – | – | · | ·
Cc1cccc(C2CN(C)CCc3c2cc(O)c(O)c3Cl)c1 (centres undefined) | – | – | – | 21.7 | – | – | – | 34.0
CN1CCc2c(sc(/N=C/c3cc(C(C)(C)C)ccc3O)c2C#N)C1 | – | – | – | 17.2 | – | – | – | 61.9
SMILES | MC4R barr agon | ANO1 block | beta cell repl | HTR2A ag | TMEM16A act | MC4R antagonist | MOR ag counter | HTR2A ag conf
CCSc1nnc(SCC(=O)c2c(N)n(C)c(=O)n(C)c2=O)s1 | – | · | – | – | – | – | · | ·
O=C(NC1CCC1)C1CCC(=O)N(Cc2ccccc2F)C1 (centres undefined) | – | – | – | – | – | – | · | ·
CCN(CC)C(=O)CCNS(=O)(=O)c1ccc(C)cc1 | – | – | – | 15 | – | – | – | –
O=C(NNC(=S)Nc1cccc(C(F)(F)F)c1)c1cccc(Cl)c1 | – | – | – | – | – | – | · | ·
Cc1nn(-c2ccccc2)c(C)c1C(=O)OCc1ccc(C#N)cc1 | – | – | – | – | – | – | · | ·
Cc1ccccc1CN1C(=O)CSCC1(C)C(=O)Nc1ccc2c(c1)OCCO2 (centres undefined) | · | · | · | – | · | · | · | ·
CC(C)(C)C(=O)n1nc(-c2ccccc2)oc1=O | – | – | – | 16 | – | – | – | –
Cc1ccc(C(=O)Nc2ccc3c(c2)OCO3)cc1Cl | – | – | – | – | – | – | · | ·
O=C(c1[nH]c(C(F)(F)F)nc1-c1ccccc1)N1CCN(c2c(Cl)cncc2Cl)CC1 | · | · | · | – | · | · | · | ·
COc1ccccc1CNC(=O)COC(=O)c1ccc2c(=O)n3c(nc2c1)CCCCC3 | – | · | – | 18 | – | – | – | –
C(=N\n1cnnc1)/c1cn(Cc2ccccc2)c2ccccc12 | – | – | – | – | – | – | · | ·
Cc1ccc(C)c(N2CCN(C(=O)Cn3c(=O)oc4cc(S(=O)(=O)N5CCCC5)ccc43)CC2)c1 | – | – | – | 29 | – | – | – | –
CCc1nc2ccc(C(=O)N(C)Cc3ccccc3)cn2c1N(C)Cc1ccc(OC)cc1 | – | · | · | – | · | – | · | ·
Cc1ccc2c(c1)C(c1ccccc1)N(C(=O)c1ccc(Br)o1)CC(=O)N2 (centres undefined) | – | – | – | 19 | – | – | – | –
CCCCCCCN1CCN=C1N(C)C | – | – | – | – | – | – | · | ·
Cc1cc(C)c2c(=O)n(CC(=O)N3CCC(N4CCCCC4)CC3)sc2n1 | – | – | – | – | – | – | · | ·
CCN(C(=O)C1CCN(S(=O)(=O)c2cccc3nonc23)CC1)c1ccccc1 | – | – | – | 15 | – | – | – | –
CN(C(=O)c1ccccc1-c1ccccc1C(=O)O)c1ccccc1 | – | – | – | – | – | – | · | ·
O=C(NC1CCCCC1)C(c1ccncc1)n1c(=O)c(-c2cc3ccccc3[nH]2)nc2ccccc21 (centres undefined) | · | · | · | 16 | · | · | – | –
C[n+]1cn(CC(O)COCc2ccccc2)c2ccccc21 (centres undefined) | – | – | – | – | – | – | · | ·

High-throughput results: PubChem BioAssay, several laboratories
